From ChEMBL document CHEMBL1123758, “Thromboxane synthetase inhibitors and antihypertensive agents. 3. N-[(1H-imidazol-1-yl)alkyl]heteroaryl amides as potent enzyme inhibitors” (J Med Chem, 1987)
Active and inactive are the calls of the source.

How the values were obtained:
[1] = biological target: T1, Thromboxane-A synthase (Rattus norvegicus) (UniProt P49430); settings: at 100 µM
T1 sequence (whole entry): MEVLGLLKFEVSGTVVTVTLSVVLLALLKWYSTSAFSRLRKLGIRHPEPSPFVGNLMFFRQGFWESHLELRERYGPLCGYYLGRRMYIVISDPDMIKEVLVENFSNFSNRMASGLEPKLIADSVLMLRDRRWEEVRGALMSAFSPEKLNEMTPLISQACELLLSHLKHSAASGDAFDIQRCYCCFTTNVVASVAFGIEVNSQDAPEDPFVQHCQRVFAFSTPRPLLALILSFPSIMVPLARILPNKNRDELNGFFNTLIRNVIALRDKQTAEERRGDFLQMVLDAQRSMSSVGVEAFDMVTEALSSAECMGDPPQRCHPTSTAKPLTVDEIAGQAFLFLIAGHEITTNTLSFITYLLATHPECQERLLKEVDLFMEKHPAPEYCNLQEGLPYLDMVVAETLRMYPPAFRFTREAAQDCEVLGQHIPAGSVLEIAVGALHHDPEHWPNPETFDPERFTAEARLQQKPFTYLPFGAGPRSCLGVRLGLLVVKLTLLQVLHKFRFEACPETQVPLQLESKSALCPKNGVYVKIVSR

[2] = system: Rattus norvegicus; test: Antihypertensive activity was measured in spontaneously hypertensive rats (SHR) at 100 mg/kg peroral dose (2 days); NA denotes inactive; format: functional, organism-based; parameters: dose 100 mg/kg
How it was run: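 Male 16-week-old Okamoto SHR, mean arterial pressure about 170 mmHg. Dosed by gavage at 100 mg/kg (or less) as a suspension in 2% preboiled starch, with 0.9% NaCl loading at 25 mL/kg. A second identical dose without saline was given 24 h later. Mean arterial pressure was read at 28 h, using one to three rats. Active if ≤116 mmHg in one rat or a two-rat average ≤122 mmHg.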

[3] = biological target: T2, Thromboxane-A synthase (Rattus norvegicus, UniProt P49430); test: Inhibition of thromboxane formation at a concentration of 10e -6 M.
T2 sequence (P49430 whole entry): T1 sequence (whole entry)

[4] = biological target: T1, Thromboxane-A synthase (Rattus norvegicus); test: Inhibition of thromboxane formation at a concentration of 10e -4 M.
How it was run: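 Washed SHR platelets in oxygenated Krebs phosphate buffer pH 7.4, (4.5-6.0) × 10^4 platelets/µL, with drug or vehicle, 10 min at 37 °C. Stopped on ice with citric acid. TXB2 in the supernatant was measured by direct RIA. Boiled-sample blanks were subtracted, then percent inhibition of TXB2 formation was calculated. Replicate number varies by entry.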

[5] = system: Rattus norvegicus; test: Antihypertensive activity was measured in spontaneously hypertensive rats (SHR) at 100 mg/kg peroral dose (2 days); active; format: functional, organism-based; parameters: dose 100 mg/kg
How it was run: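 Male Okamoto SHR, 16 weeks old, mean arterial pressure about 170 mmHg. Compound suspended in 2% preboiled starch at 50 mg/mL and given by gavage at 100 mg/kg or less with 0.9% NaCl loading (25 mL/kg). An identical dose without saline followed 24 h later. Mean arterial pressure was read 28 h after the first dose in one to three rats. Active: one rat ≤116 mmHg, or mean of two ≤122 mmHg.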

In the case of `O=C(NCCCCCn1cncn1)c1ccc(Cl)s1`, the inhibition [1] is reported as 100% and the Activity [2] is reported as “inactive”.
With `O=C(NCCCn1ccnc1)c1cc(Br)c(Br)s1` the IC50 [3] was 400 nM, the inhibition [1] was 100% and the Activity [2] was “inactive”.
In the case of `O=C(NCCCn1ccnc1)c1cc2ccccc2o1`, the IC50 [3] is reported as 300 nM, the inhibition [1] is reported as 97% and the Activity [2] is reported as “inactive”.
`O=C(NCCCCn1ccnc1)c1ccc(Cl)nc1` gave an inhibition [4] of 94% and an IC50 [3] of 8000 nM.
For `O=C(NCCCn1ccnc1)c1cccnc1Cl`, the inhibition [4] was 64%.
`COc1ccc2[nH]c(C(=O)NCCCn3ccnc3)cc2c1` was tested, and the inhibition [1] was 96% and the Activity [2] was “inactive”.
Work on `O=C(NCCCn1ccnc1)c1ccc(Cl)nc1` yielded an inhibition [4] of 87%.
In the case of `Cc1ccc2c(Cl)c(C(=O)NCCCn3ccnc3)sc2c1`, the inhibition [1] is reported as 96% and the Activity [2] is reported as “inactive”.
With `O=C(NCCCn1ccnc1)c1cccs1` the inhibition [1] was 93% and the Activity [2] was “inactive”.
`O=C(NCCCCn1ccnc1)c1cc2cc(Cl)ccc2[nH]1` showed an inhibition [1] of 100%.
Work on `CC(CCNC(=O)c1cc2cc(Cl)ccc2[nH]1)n1ccnc1` (stereo unspecified) yielded an IC50 [3] of 50 nM and an inhibition [1] of 98%.
`O=C(NCCCn1ccnc1)c1cc2ccccc2[nH]1` was tested, and the inhibition [1] was 94%.
With `O=C(NCCCCCn1ccnc1)c1ccc(Cl)s1` the IC50 [3] was 200 nM, the inhibition [1] was 100% and the Activity [2] was “inactive”.
With `O=C(NCCCn1ccnc1)c1cccnc1` the inhibition [1] was 83% and the Activity [2] was “inactive”.
With `O=C(NCCCn1ccnc1)c1ccc([N+](=O)[O-])o1` the inhibition [1] was 64% and the Activity [5] was “Active”.
`Cc1nccn1CCCNC(=O)c1ccc(Cl)nc1` gave an inhibition [4] of 44%.
`O=C(NCCCn1ccnc1)c1ccc(Br)o1` was tested, and the inhibition [1] was 82% and the Activity [2] was “inactive”.
Compound `O=C(NCCn1ccnc1)c1sc2ccccc2c1Cl` has an inhibition [1] of 70%.
For `Cc1cn(CCCNC(=O)c2cc3ccccc3n2C)cn1`, the inhibition [1] was 85% and the Activity [2] was “inactive”.
In the case of `O=C(NCCCn1cncn1)c1cc2ccccc2o1`, the inhibition [1] is reported as 84% and the Activity [2] is reported as “inactive”.
`CC(CCNC(=O)c1ccc(Cl)nc1)n1ccnc1` (stereo unspecified) was tested, and the inhibition [4] was 98% and the IC50 [3] was 3000 nM.
`Cc1ccc(C(=O)NCCCn2ccnc2)s1` was tested, and the IC50 [3] was 1300 nM, the inhibition [1] was 96% and the Activity [2] was “inactive”.
In the case of `O=C(NCCCn1ccnc1)c1ccco1`, the inhibition [1] is reported as 97% and the Activity [2] is reported as “inactive”.
In the case of `O=C(NCCCCn1ccnc1)c1ccco1`, the inhibition [1] is reported as 87% and the Activity [2] is reported as “inactive”.
With `O=C(NCCCCn1ccnc1)c1sc2ccccc2c1Cl` the inhibition [1] was 91% and the Activity [2] was “inactive”.
For `O=C(NCCCn1cncn1)c1ccc(Cl)s1`, the inhibition [1] was 64% and the Activity [2] was “inactive”.
With `Cn1c(C(=O)NCCCn2ccnc2)cc2ccccc21` the inhibition [1] was 89% and the Activity [2] was “inactive”.
Compound `Cc1cn(CCCNC(=O)c2ccc(Cl)nc2)cn1` has an inhibition [4] of 86%.
`O=C(NCCCCCCCCn1ccnc1)c1ccc(Cl)s1` gave an inhibition [4] of 96% and an IC50 [3] of 70 nM.
`O=C(NCCCn1ccnc1)c1sc2ccccc2c1Cl` gave an IC50 [3] of 300 nM and an inhibition [1] of 100%.
With `O=C(NCCCn1ccnc1)c1cc2cc(Cl)ccc2[nH]1` the inhibition [1] was 95% and the Activity [2] was “inactive”.
With `Cc1cn(CCCNC(=O)c2ccc(Cl)s2)cn1` the inhibition [1] was 95% and the Activity [2] was “inactive”.
Compound `O=C(NCCCCCCCCn1ccnc1)c1cc2cc(Cl)ccc2[nH]1` has an inhibition [4] of 93% and an IC50 [3] of 27 nM.
In the case of `O=C(NC/C=C/Cn1ccnc1)c1ccc(Cl)s1`, the inhibition [1] is reported as 100% and the Activity [2] is reported as “inactive”.
Compound `O=C(NCCCCCn1ccnc1)c1cc2cc(Cl)ccc2[nH]1` has an IC50 [3] of 7 nM and an inhibition [1] of 100%.
`CC(CNC(=O)c1ccc(Cl)nc1)Cn1ccnc1` (stereo unspecified) gave an inhibition [4] of 98%.
Work on `O=C(NCCn1ccnc1)c1ccco1` yielded an inhibition [1] of 65%.
Work on `O=C(NCCCCn1ccnc1)c1cccs1` yielded an IC50 [3] of 3000 nM and an inhibition [1] of 95%.
`Cc1nccn1CCCNC(=O)c1cc2ccccc2n1C` was tested, and the inhibition [1] was 56% and the Activity [2] was “inactive”.
With `O=C(NCCCn1cncn1)c1cccs1` the inhibition [1] was 30% and the Activity [2] was “inactive”.
For `O=C(NCCCn1ccnc1)c1cc2cc(Cl)ccc2s1`, the IC50 [3] was 100 nM, the inhibition [1] was 100% and the Activity [2] was “inactive”.
`O=C(NCCCn1ccnc1)c1ccc(Cl)s1` showed an IC50 [3] of 600 nM and an inhibition [1] of 95%.
`O=C(NCCCCn1cncn1)c1ccco1` was tested, and the inhibition [1] was 22% and the Activity [2] was “inactive”.
In the case of `O=C(NCCCCCCn1ccnc1)c1ccc(Cl)s1`, the IC50 [3] is reported as 200 nM, the inhibition [1] is reported as 100% and the Activity [2] is reported as “inactive”.
`Cc1cn(CCCNC(=O)c2cc3ccccc3[nH]2)cn1` was tested, and the inhibition [1] was 100% and the Activity [2] was “inactive”.
With `O=C(NCCCn1cnc(-c2ccccc2)c1)c1ccc(Cl)s1` the inhibition [1] was 70% and the Activity [2] was “inactive”.
With `Cc1cn(CCCNC(=O)c2cc3cc(Cl)ccc3[nH]2)cn1` the inhibition [1] was 100% and the Activity [2] was “inactive”.
For `O=C(NCCCCCn1ccnc1)c1ccc(Cl)nc1`, the inhibition [4] was 100% and the IC50 [3] was 3000 nM.
In the case of `Cc1nccn1CCCNC(=O)c1ccc(Cl)s1`, the inhibition [1] is reported as 78%.
For `O=C(NCCCCn1ccnc1)c1cc2ccccc2[nH]1`, the IC50 [3] was 40 nM, the inhibition [1] was 100% and the Activity [2] was “inactive”.
`O=C(NCCCCn1ccnc1)c1ccc(Cl)s1` showed an IC50 [3] of 200 nM and an inhibition [1] of 99%.
For `CC(CCNC(=O)c1ccc(Cl)s1)n1ccnc1` (stereo unspecified), the IC50 [3] was 2000 nM and the inhibition [1] was 100%.
In the case of `O=C(NCCCn1ccnc1)c1sc2cc(F)ccc2c1Cl`, the inhibition [1] is reported as 96% and the Activity [2] is reported as “inactive”.
For `O=C(NCCCCn1cncn1)c1ccc(Cl)s1`, the inhibition [1] was 83% and the Activity [2] was “inactive”.
`CC(CNC(=O)c1cc2cc(Cl)ccc2[nH]1)Cn1ccnc1` (stereo unspecified) showed an inhibition [1] of 100%.
